Drawing on ChEMBL document CHEMBL3877280, “Discovery of novel rivastigmine-hydroxycinnamic acid hybrids as multi-targeted agents for Alzheimer's disease” (Eur J Med Chem, 2017), this text covers Activity and inhibition for twelve compounds.

Active and inactive are the calls of the source. The rule behind the calls is not given here.

The species named for data set [1] is Mus musculus. Description: Cytotoxicity against mouse HT22 cells assessed as reduction in cell viability at 10 uM after 24 hrs by MTT assay. Type of data set: toxicity, cell-based. The note with it: ht-22, 24 h. An outline of the steps: (§1)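 HT22 cells grown in DMEM + 10% FBS at 37 °C, 5% CO2, seeded at 10,000 cells/well. Exposed to compound for 24 h; vehicle-only controls. Viability by MTT, mean ± SEM, n = 6.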
For orientation: Tetrazolium assays rely on reduction of a dye to a coloured formazan, in cell work by metabolically active cells.

For data set [2], the target named is Amyloid-beta precursor protein (Homo sapiens) (UniProt P05067). Description: Inhibition of HFIP-pretreated amyloid beta (1 to 42) (unknown origin) self-induced aggregation at 10 uM after 24 hrs by thioflavin-T fluorescence assay relative to control.
Amyloid-beta precursor protein (Homo sapiens), sequence (P05067 whole entry): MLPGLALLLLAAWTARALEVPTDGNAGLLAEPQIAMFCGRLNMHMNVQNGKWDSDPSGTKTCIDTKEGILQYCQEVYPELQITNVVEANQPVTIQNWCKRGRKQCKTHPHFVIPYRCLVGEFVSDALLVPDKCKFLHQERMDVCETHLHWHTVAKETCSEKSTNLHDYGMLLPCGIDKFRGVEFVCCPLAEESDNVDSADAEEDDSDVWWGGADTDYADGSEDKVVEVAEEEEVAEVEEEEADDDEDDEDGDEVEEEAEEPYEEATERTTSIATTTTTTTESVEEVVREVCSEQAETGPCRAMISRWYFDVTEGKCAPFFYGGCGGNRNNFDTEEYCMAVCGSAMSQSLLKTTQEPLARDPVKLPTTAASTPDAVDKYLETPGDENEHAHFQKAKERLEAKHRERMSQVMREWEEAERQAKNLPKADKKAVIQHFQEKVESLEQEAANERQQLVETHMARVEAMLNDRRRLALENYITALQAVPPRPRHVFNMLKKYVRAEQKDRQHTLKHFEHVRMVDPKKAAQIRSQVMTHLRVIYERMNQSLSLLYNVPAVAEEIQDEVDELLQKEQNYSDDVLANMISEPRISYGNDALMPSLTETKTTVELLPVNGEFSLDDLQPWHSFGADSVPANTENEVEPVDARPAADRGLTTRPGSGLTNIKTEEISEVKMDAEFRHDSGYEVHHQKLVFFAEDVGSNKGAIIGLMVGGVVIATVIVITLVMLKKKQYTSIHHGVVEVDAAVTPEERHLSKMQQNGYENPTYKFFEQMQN
Data set [3] can be described thus: Antioxidant activity assessed as DPPH radical scavenging activity at 10 uM incubated under dark condition for 60 mins by spectrophotometric method relative to control. The data set is classed as functional. A digest of the protocol:
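DPPH scavenging: compound at 10 µM final added to DPPH in ethanol (100 µM final), kept in dark at 25-26 °C for 60 min under dim light. Absorbance read at 517 nm. Capacity = (A1 − A2)/A1 × 100%, with A1 the control absorbance.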

Data set [4] is described as follows: Cytoprotective activity against glutamate-induced cell death in mouse HT22 cells assessed as cell viability at 10 to 30 uM preincubated for 30 mins followed by H2O2 addition measured after 24 hrs by MTT assay. Type of data set: functional, HT-22. An outline of the steps:
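HT22 cells (DMEM/10% FBS, 10,000 cells/well) pretreated with compound for 30 min, then 2 mM glutamate for 24 h. Viability by MTT; vehicle controls; mean ± SEM, n = 6.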

Data set [5] concerns the target Cholinesterase (Homo sapiens) (UniProt P06276). Nature of the data set: Inhibition of BuChE (unknown origin) at 1 uM using acetylthiocholine iodide as substrate preincubated for 60 mins followed by substrate addition measured after 5 mins by Ellman's method relative to control. A digest of the protocol: (§2)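 Ellman method at 37 °C. BuChE stock made in 0.1% gelatin, diluted to 0.13-0.100 AU/min. Enzyme preincubated with compound for 60 min in 0.1 M phosphate pH 8.0 with 40 µM DTNB, then 20 µM acetylthiocholine iodide added. A412 rate followed for 5 min against an enzyme-free blank; triplicates; percent inhibition from rates.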
(Ellman's reagent forms a yellow product with free thiols.)

The species entered for data set [6] is Mus musculus. Description: Cytotoxicity against mouse HT22 cells assessed as reduction in cell viability at 100 uM after 24 hrs by MTT assay. Type of data set: toxicity, cell-based. The following applies: ht-22, 24 h. An outline of the steps: as §1
The subject of a further data set is HT-22. Description: Cytoprotective activity against H2O2-induced cell death in mouse HT22 cells assessed as increase in cell viability at 10 to 30 uM preincubated for 30 mins followed by H2O2 addition measured after 24 hrs by MTT assay. The data set is classed as functional, cell-based. A digest of the protocol: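 HT22 cells (DMEM/10% FBS, 10,000 cells/well) pretreated with compound for 30 min, then 500 µM H2O2 for 24 h. Viability by MTT; vehicle controls; mean ± SEM, n = 6.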

Data set [7] deals with Cholinesterase (Homo sapiens) (UniProt P06276). Nature of the data set: Inhibition of BuChE (unknown origin) at 5 uM using acetylthiocholine iodide as substrate preincubated for 60 mins followed by substrate addition measured after 5 mins by Ellman's method relative to control. A digest of the protocol: as §2
Cholinesterase (Homo sapiens), sequence (P06276 whole entry): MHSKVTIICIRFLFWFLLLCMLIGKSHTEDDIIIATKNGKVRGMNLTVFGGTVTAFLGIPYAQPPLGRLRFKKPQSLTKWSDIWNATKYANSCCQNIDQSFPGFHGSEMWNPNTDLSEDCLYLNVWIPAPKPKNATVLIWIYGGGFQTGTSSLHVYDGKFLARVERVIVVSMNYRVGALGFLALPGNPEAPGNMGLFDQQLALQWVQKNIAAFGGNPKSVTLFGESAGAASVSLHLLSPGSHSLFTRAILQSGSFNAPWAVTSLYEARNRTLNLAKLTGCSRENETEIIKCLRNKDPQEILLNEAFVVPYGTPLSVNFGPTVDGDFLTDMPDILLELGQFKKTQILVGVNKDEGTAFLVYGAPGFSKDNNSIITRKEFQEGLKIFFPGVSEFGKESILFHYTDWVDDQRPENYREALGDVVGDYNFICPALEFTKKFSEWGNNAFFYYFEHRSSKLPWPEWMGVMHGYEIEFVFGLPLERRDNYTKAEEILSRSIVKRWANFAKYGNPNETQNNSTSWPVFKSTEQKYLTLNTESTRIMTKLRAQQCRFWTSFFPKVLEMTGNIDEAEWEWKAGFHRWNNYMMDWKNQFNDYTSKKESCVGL
Data set [8] is described as follows: Copper chelating activity assessed as Cu2+-compound complex formation by measuring bathochromic shift at 10 uM after 30 mins by UV-Visible spectrometric method. An outline of the steps: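 CuCl2 in water and compound (methanol stock diluted in PBS) brought up in absolute ethanol. Mixture stood 30 min at room temperature, then absorption spectrum recorded at room temperature.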

For the compound `CCN(C)C(=O)Nc1cccc(NC(=O)/C=C/c2ccc(O)c(O)c2)c1`, the Activity result was “Non-Toxic” in the data set listed under Mus musculus [1], 64.7% in [3], 56.9% in data set [4] and “Toxic” in the data set filed under Mus musculus [6]. For the same compound, the inhibition (commonly the share of the control response that was lost under treatment) amounted to 82.5% in [2], 13.8% in data set [5] and 24.4% in data set [7]. Moreover, in the data set on HT-22, the result was Active.

For the compound `CCN(C)C(=O)Oc1cccc([C@H](C)N(C)C)c1`, the inhibition is 61% in [5] and 93% in data set [7].

Take `O=C(O)/C=C/c1ccc(O)c(O)c1`: the Activity in data set [3] was determined as 64.6%.

`Nc1c(/N=N/c2ccc(-c3ccc(/N=N/c4cc(S(=O)(=O)O)c5ccccc5c4N)cc3)cc2)cc(S(=O)(=O)O)c2ccccc12`: the inhibition in [2] stood at 86.5%.

Turning to `CCN(C)C(=O)Oc1cccc(NC(=O)/C=C/c2ccc(O)c(OC)c2)c1`, the results for the Activity entry (in the data set filed under Mus musculus [1]; in data set [3]; in the data set filed under Mus musculus [6]) were “Non-Toxic”, 19.5% and “Toxic”, respectively. The inhibition in data set [2] turned out to be 13.2%; in [5] it was 98%; in data set [7], 98.3%. Besides, the result with HT-22 was Active.

Consider `CCN(C)C(=O)Oc1cccc(NC(=O)/C=C/c2ccc(O)c(O)c2)c1`, for which the Activity entry is “Non-Toxic” in the data set listed under Mus musculus [1], 37% in data set [3], 52.9% in data set [4] and “Toxic” in the data set filed under Mus musculus [6]. Further, the inhibition amounted to 73.2% in data set [2], 49.6% in data set [5] and 91% in data set [7]. For the same compound, the outcome in the data set with HT-22 was Active.

`CCN(C)C(=O)Nc1cccc(NC(=O)/C=C/c2ccc(O)c(OC)c2)c1`: the Activity result in the data set filed under Mus musculus [1] is “Non-Toxic”; in [3], 24.1%; in the data set listed under Mus musculus [6], “Toxic”. In addition, the inhibition was found to be 2.2% in data set [2], 19.4% in data set [5] and 36.6% in data set [7]. For the same compound, the outcome in the data set with HT-22 was Active.

As for `CCN(C)C(=O)Oc1cccc(CCNC(=O)/C=C/c2ccc(O)c(O)c2)c1`, the Activity result is “Non-Toxic” in the data set filed under Mus musculus [1], 51.7% in data set [3] and “Toxic” in the data set listed under Mus musculus [6]. Further, the figures for the inhibition in [2], in data set [5] and in [7] were 85.3%, 76.3% and 92%, respectively. In addition, the result (in the data set with HT-22; in data set [8]) was Active.

As to `COc1cc(/C=C/C(=O)O)ccc1O`, the Activity in data set [3] amounted to 19.9%.

Consider `CCN(C)C(=O)Oc1cccc(CCNC(=O)/C=C/c2ccc(O)c(OC)c2)c1`, for which the Activity result in the data set filed under Mus musculus [1] is “Non-Toxic”; in data set [3], 18.1%; in the data set listed under Mus musculus [6], “Toxic”. Also, the inhibition in [2] was 2.2%; in data set [5], 72.3%; in data set [7], 96.6%. In addition, the result with HT-22 was Active.

Consider `CCN(C)C(=O)Oc1cccc(CNC(=O)/C=C/c2ccc(O)c(O)c2)c1`, for which the results for the Activity entry (in the data set listed under Mus musculus [1]; in data set [3]; in the data set filed under Mus musculus [6]) were “Non-Toxic”, 69.7% and “Toxic”, respectively. Besides, the results for the inhibition in data set [2], in data set [5] and in data set [7] were 77.6%, 80.8% and 97%, respectively. Moreover, in the data set on HT-22, the outcome was Active.

Regarding `CCN(C)C(=O)Oc1cccc(CNC(=O)/C=C/c2ccc(O)c(OC)c2)c1`, the Activity entry was “Non-Toxic” in the data set filed under Mus musculus [1], 17.9% in data set [3] and “Toxic” in the data set listed under Mus musculus [6]. The results for the inhibition in data set [2], in data set [5] and in [7] were 3.2%, 87.9% and 97.9%, respectively.
